In ChEMBL document CHEMBL3758154, “Rotenoids, Flavonoids, and Chalcones from the Root Bark of Millettia usaramensis” (J Nat Prod, 2015):

Assays:
[1] = system: MDA-MB-231; assay: Cytotoxicity against human MDA-MB-231 cells assessed as cell viability after 72 hrs by Alamar Blue assay; format: functional, cell-based; conditions: MDA-MB-231, 72 h
Summary of the method: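 MDA-MB-231 cells in DMEM with 10% FBS, 2 mM L-glutamine, penicillin and streptomycin were seeded at 10 000 cells/well and grown 24 h. Medium was replaced with drug or vehicle (0.1% or 1.0% DMSO) for 72 h. Viability was read by Alamar Blue absorbance at 570 nm (600 nm reference) as % of vehicle control, from six replicates in at least six independent experiments.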

[2] = system: Plasmodium falciparum; assay: Antiplasmodial activity against chloroquine-resistant Plasmodium falciparum Dd2 assessed as inhibition of parasite growth after 72 hrs by DAPI staining-based confocal microscopic analysis; format: functional, organism-based; conditions: Dd2, 72 h
Summary of the method: (§1)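 Sorbitol-synchronized asexual P. falciparum in human O+ erythrocytes (RPMI, Hepes, hypoxanthine, 5% human serum, AlbuMAX II), ring stage at 2% parasitemia, 0.3% hematocrit. Three-step log dilutions from 40 μM top, 0.4% DMSO final. 72 h at 37 °C, 5% CO2. Saponin/Triton X/EDTA/DAPI stain overnight, confocal imaging counts parasites.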

[3] = Cytotoxicity against HEK293 cells assessed as cell viability at 20 uM after 72 hrs by resazurin-based plate reader analysis; conditions: human, read-out: Activity
[4] = Cytotoxicity against HEK293 cells assessed as cell viability at 40 uM after 72 hrs by resazurin-based plate reader analysis; conditions: human, read-out: Activity
Summary of the method: (§2)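 HEK293 cells grown in DMEM with 10% FCS, seeded at 2000 cells/well and left overnight to adhere at 37 °C, 5% CO2. Compounds were tested at a final 40 μM in 0.4% DMSO. After 72 h exposure, 44 μM resazurin in serum-free DMEM was added for 4−6 h and fluorescence read at 530/595 nm. Growth was normalised to 5 μM puromycin and 0.4% DMSO controls, with IC50 from variable-slope nonlinear regression.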

[5] = system: Plasmodium falciparum; assay: Antiplasmodial activity against chloroquine-sensitive Plasmodium falciparum 3D7 assessed as inhibition of parasite growth after 72 hrs by DAPI staining-based confocal microscopic analysis; format: functional, organism-based; conditions: 3D7, 72 h; summary of the method: as §1
[6] = system: Plasmodium falciparum; assay: Antiplasmodial activity against chloroquine-resistant Plasmodium falciparum Dd2 assessed as inhibition of parasite growth at 100 uM after 72 hrs by DAPI staining-based confocal microscopic analysis; format: functional; conditions: Dd2, 72 h
[7] = system: Plasmodium falciparum; assay: Antiplasmodial activity against chloroquine-sensitive Plasmodium falciparum 3D7 assessed as inhibition of parasite growth at 100 uM after 72 hrs by DAPI staining-based confocal microscopic analysis; format: functional; conditions: 3D7, 72 h
[8] = system: HEK293; assay: Cytotoxicity against HEK293 cells assessed as cell viability after 72 hrs by resazurin-based plate reader analysis; conditions: Homo sapiens, HEK293, 72 h; summary of the method: as §2
[9] = system: Plasmodium falciparum; assay: Antiplasmodial activity against chloroquine-resistant Plasmodium falciparum Dd2 assessed as inhibition of parasite growth at 40 uM after 72 hrs by DAPI staining-based confocal microscopic analysis; format: functional; conditions: Dd2, 72 h; summary of the method: as §1

In the case of `CC(C)=CCC/C(C)=C/COc1ccc(C(=O)/C=C/c2ccc(O)cc2)c(O)c1`, the IC50 [1] is reported as 126 µM.

`C[C@H]1[C@@H](O)O[C@@H]2O[C@@]3(C)CC[C@H]4[C@H](C)CC[C@@H]1[C@@]24OO3` [ARTENIMOL] showed an IC50 [2] of 0.000146 µM, a viability at 72 h, 20 µM [3] of 50% and a viability at 72 h, 40 µM [4] of 54%. It also gave an IC50 [5] of 0.0001 µM.

`O[C@@H]1c2ccc3c(c2O[C@@H]2COc4cc5c(cc4[C@@]12O)OCO5)OCO3` showed an IC50 [1] of over 279 µM.

For `COc1ccc2nc3cc(Cl)ccc3c(Nc3cc(CN4CCCC4)c(O)c(CN4CCCC4)c3)c2n1` [PYRONARIDINE], the IC50 [2] was 0.00751 µM and the IC50 [5] was 0.0036 µM.

Compound `O=C1c2ccc3c(c2O[C@@H]2COc4cc5c(cc4[C@@]12O)OCO5)OCO3` has an inhibition at 100 µM [6] of 90%, an IC50 [1] of 87.3 µM and an inhibition at 100 µM [7] of 99%.

`COc1ccc2c(c1CC=C(C)C)O[C@@H]1COc3cc4c(cc3[C@@]1(O)C2=O)OCO4` showed an IC50 [1] of 25.7 µM.

With `CC1(C)C=Cc2c(ccc3c2O[C@@H]2COc4cc5c(cc4[C@]2(O)C3=O)OCO5)O1` the IC50 [1] was 61.7 µM.

Compound `COc1ccc(C[C@H](N)C(=O)N[C@H]2[C@@H](O)[C@H](n3cnc4c(N(C)C)ncnc43)O[C@@H]2CO)cc1` [PUROMYCIN] has an IC50 [2] of 0.0452 µM, an IC50 [5] of 0.0227 µM and an IC50 [8] of 0.361 µM.

`COc1cc2c(cc1-c1coc3c4c(ccc3c1=O)OC(C)(C)C=C4)OCO2` showed an inhibition at 100 µM [6] of 81% and an inhibition at 100 µM [7] of 94%.

Work on `CCc1nc(N)nc(N)c1-c1ccc(Cl)cc1` [PYRIMETHAMINE] yielded a viability at 72 h, 40 µM [4] of 75% and an inhibition at 40 µM [9] of 62%.

For `CC1(C)C=Cc2c(ccc3c2O[C@@H]2COc4cc5c(cc4[C@@]2(O)C3=O)OCO5)O1`, the inhibition at 100 µM [6] was 29%, the IC50 [1] was 101 µM and the inhibition at 100 µM [7] was 28%.

`CC(C)=CCC/C(C)=C/COc1ccc(/C=C/C(=O)c2ccc(O)cc2O)cc1` gave an IC50 [2] of 6.97 µM and an IC50 [5] of 3.67 µM.

Work on `CC(C)=CCC/C(C)=C/COc1ccc(/C=C/CO)cc1` yielded an IC50 [1] of 207 µM.

With `COc1cc2c(cc1OC)[C@]1(O)C(=O)c3ccc4c(c3O[C@@H]1CO2)C=CC(C)(C)O4` [TEPHROSIN] the IC50 [2] was 12.1 µM and the IC50 [5] was 13.3 µM.

`C[C@H]1[C@H](OC(=O)CCC(=O)O)O[C@@H]2O[C@@]3(C)CC[C@H]4[C@H](C)CC[C@@H]1[C@@]24OO3` [ARTESUNATE] showed an IC50 [2] of 0.000443 µM, a viability at 72 h, 20 µM [3] of 73% and an IC50 [5] of 0.0005 µM.

With `CCN(CC)CCCC(C)Nc1ccnc2cc(Cl)ccc12` (configuration not stated) [CHLOROQUINE] the viability at 72 h, 40 µM [4] was 51%.
